{
  "source": "PubChem BioAssay AID1263",
  "about": "(The Scripps Research Institute Molecular Screening Center, 2008)",
  "note": "Some of the results follow. Calls of active or inactive are those of the source.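 The calls were made as follows: active = triplicate mean inhibition exceeding the hit cutoff computed for the primary STAT1 screen (cut at about 35% in these data); inactive = the rest.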",
  "data": [
    {"assay": "blockers of IFN-gamma STAT1 reporter activity – cell-based, HTS, luciferase reporter, confirmation (AID 1263);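 also: 0% = DMSO with IFN-gamma and 100% = 300 µM nifuroxazide with IFN-gamma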", "settings": "NIH 3T3 STAT1-luciferase reporter, luminescence, at 5.5 µM, active compounds read high", "method_in_brief": "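System – NIH 3T3 STAT1-luciferase reporter cells · Dosing – one dose only · Repeats – three replicates · Read-out basis – % inhibition scaled between DMSO and nifuroxazide · Incubation – compound preincubation 1 h, IFN-gamma exposure 4 h, 37 °C, substrate 15 min · Also added – IFN-gamma stimulus, 3.0 ng/mL · Measured by – luciferase luminescence · Benchmarks – high control 300 µM nifuroxazide, low control DMSO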", "values": [
      {"smiles": "C[C@@H]1C[C@@H]2O[C@H]2/C=C\\C=C\\C(=O)Cc2c(Cl)c(O)cc(O)c2C(=O)O1", "inhibition": "61% (active)"},
      {"smiles": "CCOC(=O)C(=CNc1cccc(C)n1)C(=O)OCC", "inhibition": "32.5% (inactive)"},
      {"smiles": "NS(=O)(=O)c1cccc(NC(=O)CSc2nc3ccccc3n2-c2ccccc2)c1", "inhibition": "31.4% (inactive)"},
      {"smiles": "COc1ccc(C2CC(c3cccs3)=NN2c2nc(C)c(C(C)=O)s2)cc1OC", "note": "(stereo not given)", "inhibition": "20.8% (inactive)"},
      {"smiles": "O=C(CCl)N(Cc1cccc([N+](=O)[O-])c1)c1cccc(Cl)c1", "inhibition": "33.3% (inactive)"},
      {"smiles": "CCOC(=O)N1CCN(C(=O)C2CCN(c3ncnc4c3sc3cccc(F)c34)CC2)CC1", "inhibition": "41.5% (active)"},
      {"smiles": "COc1ccc(C(=O)Nc2ccccc2C(=O)N/N=C/c2ccccc2OC)cc1", "inhibition": "0.25% (inactive)"},
      {"smiles": "COC(=O)C1=CN(Cc2ccc(OC)c(OC)c2)C=C(C(=O)OC)C1c1cccs1", "inhibition": "38.3% (active)"},
      {"smiles": "CCOC(=O)N1CCN(C(=O)CSc2nnc(-c3c[nH]c4ccccc34)n2CCOC)CC1", "inhibition": "33.9% (inactive)"},
      {"smiles": "Cc1ccc(C2=Nc3c(ccc4ccccc34)C(c3ccncc3)=NN2)cc1", "inhibition": "60.4% (active)"}
    ]}
  ]
}
